Measured values reported in ChEMBL document CHEMBL1141222, “Antitrypanosomal, antileishmanial, and antimalarial activities of quaternary arylalkylammonium 2-amino-4-chlorophenyl phenyl sulfides, a new class of trypanothione reductase inhibitor, and of N-acyl derivatives of 2-amino-4-chlorophenyl phenyl sulfide” (J Med Chem, 2005).
Converted amounts (≈) assume the structure as drawn.

Assays:
Plasmodium falciparum = assay: Antimalarial activity against Plasmodium falciparum 3D7; assay type: functional, organism-based
Procedure, shortened: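 Asynchronous 3D7 cultures (65-75% rings) in RPMI 1640, 5% hematocrit, 0.5% parasitemia, 37 °C, 5% CO2; top final drug concentration 30. After 24 h, [3H]-hypoxanthine ([…]) added, then 48 h more. Plates freeze/thawed and harvested; uptake by scintillation counting; IC50 by curve fit.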

KB = assay: Cytotoxicity in KB cells; assay type: functional, cell-based; conditions: Homo sapiens
Leishmania donovani = assay: Antileishmanial activity against Leishmania donovani HU3; assay type: functional, organism-based
Procedure, shortened: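 Peritoneal exudate macrophages from CD1 mice (harvested 24 h after starch induction) held 24 h in RPMI1640 + 10% HIFCS, 37 °C, 5% CO2, then infected with hamster-spleen HU3 amastigotes at 5:1. After 24 h, drug exposure for 5 days (overlay replaced day 3), top 30 µg/mL, quadruplicate. Giemsa-stained slides scored microscopically; IC50 by curve fit. Pentostam positive control.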

Trypanosoma cruzi = assay: Antitrypanosomal activity against Trypanosoma cruzi Tulahuan; assay type: functional, organism-based
[1] = tested on: Trypanosoma brucei rhodesiense; assay: Antitrypanosomal activity against Trypanosoma brucei rhodesiense STIB900; assay type: functional, organism-based
Procedure, shortened: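 STIB900 bloodstream trypomastigotes in HMI-18 + 15% HIFCS, seeded at 2 × 10⁵/mL onto drug dilutions (top 30 µg/mL), 72 h at 37 °C, 5% CO2; pentamidine reference.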

Trypanothione reductase [2] = molecular target: T1, Trypanothione reductase (Trypanosoma cruzi, UniProt P28593); assay: Linear competitive inhibition of trypanothione reductase from Trypanosoma cruzi using (ZCG.dmapa)2 substrate
T1 sequence (P28593 whole entry): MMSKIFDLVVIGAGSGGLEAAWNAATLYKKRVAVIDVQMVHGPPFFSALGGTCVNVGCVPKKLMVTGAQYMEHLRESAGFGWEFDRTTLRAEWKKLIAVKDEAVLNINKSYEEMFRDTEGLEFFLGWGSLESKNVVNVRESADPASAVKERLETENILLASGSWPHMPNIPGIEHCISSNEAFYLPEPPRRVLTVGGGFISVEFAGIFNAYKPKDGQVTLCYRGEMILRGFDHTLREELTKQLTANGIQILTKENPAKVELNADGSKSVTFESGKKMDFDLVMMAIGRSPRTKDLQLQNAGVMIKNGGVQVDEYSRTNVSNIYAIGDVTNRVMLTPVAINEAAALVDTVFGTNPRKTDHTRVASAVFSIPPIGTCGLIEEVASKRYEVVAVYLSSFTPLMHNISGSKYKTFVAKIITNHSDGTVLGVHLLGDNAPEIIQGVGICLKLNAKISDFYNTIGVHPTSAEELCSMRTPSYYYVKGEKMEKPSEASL

[3] = molecular target: T2, Glutathione reductase, mitochondrial (Homo sapiens, UniProt P00390); assay: Inhibitory activity against human glutathione reductase at 0.5 mM
T2 sequence (P00390 whole entry): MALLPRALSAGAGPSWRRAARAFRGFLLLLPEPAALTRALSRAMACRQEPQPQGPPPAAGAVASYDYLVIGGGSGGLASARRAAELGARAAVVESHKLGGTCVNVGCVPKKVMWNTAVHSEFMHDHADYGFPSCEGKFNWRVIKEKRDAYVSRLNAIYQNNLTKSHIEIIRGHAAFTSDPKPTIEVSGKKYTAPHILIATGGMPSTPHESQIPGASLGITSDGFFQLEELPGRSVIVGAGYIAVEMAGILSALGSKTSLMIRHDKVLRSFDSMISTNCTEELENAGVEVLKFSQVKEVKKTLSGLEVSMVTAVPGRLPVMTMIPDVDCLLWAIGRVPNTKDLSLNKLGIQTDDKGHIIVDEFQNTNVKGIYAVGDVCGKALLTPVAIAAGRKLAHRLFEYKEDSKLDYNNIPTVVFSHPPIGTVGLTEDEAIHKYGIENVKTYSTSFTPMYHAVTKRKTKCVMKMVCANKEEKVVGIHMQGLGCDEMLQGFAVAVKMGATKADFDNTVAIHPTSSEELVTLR

Trypanothione reductase [4] = molecular target: T1, Trypanothione reductase; assay: Linear competitive inhibition of trypanothione reductase from Trypanosoma cruzi using TSST substrate
[5] = molecular target: Trypanothione reductase (Trypanosoma cruzi) (UniProt P28593); assay: (§1) Mixed inhibition of trypanothione reductase from Trypanosoma cruzi using TSST substrate
Chain of Trypanothione reductase (Trypanosoma cruzi) (P28593 whole entry, looked up): as the sequence (P28593 whole entry) above
Procedure, shortened: (§2)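 E. coli JM109-expressed T. cruzi TR (3 µg/mL), 25 °C, 0.02 M HEPES pH 7.25 containing 0.15 M KCl, 1 mM EDTA and 0.1 mM NADPH. TSST as variable substrate at 30-240 µM against a series of inhibitor concentrations. Absorbance read at 340 nm. Ki and Ki′ obtained from Dixon, Lineweaver-Burk and Cornish-Bowden plots fitted to a mixed inhibition model.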

Trypanothione reductase [6] = molecular target: T1, Trypanothione reductase; assay: as §1; procedure, shortened: as §2
Trypanothione reductase [7] = molecular target: T1, Trypanothione reductase; assay: Inhibitory activity against trypanothione reductase from Trypanosoma cruzi using 0.12 mM TSST substrate
Procedure, shortened: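 Recombinant T. cruzi TR overexpressed in E. coli JM109, homogeneous by SDS-PAGE. I50 read by interpolation from velocity vs inhibitor concentration, fitted to the linear competitive equation by nonlinear regression.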

| SMILES | IC50 (Plasmodium falciparum) | IC50 (KB) | IC50 (Leishmania donovani) | IC50 (Trypanosoma cruzi) | IC50 [1] | Ki (Trypanothione reductase [2]) | Ki [3] | Ki (Trypanothione reductase [4]) | Ki' [5] | IC50 (Trypanothione reductase [6]) | Ki (Trypanothione reductase [6]) | IC50 (Trypanothione reductase [7]) |
| --- | --- | --- | --- | --- | --- | --- | --- | --- | --- | --- | --- | --- |
| O=[N+]([O-])c1cc(Cl)ccc1Sc1ccccc1 | 15.6 µg/mL (≈ 58.7 µM) | 43.1 µg/mL (≈ 162 µM) | > 30 µg/mL | 11.3 µg/mL (≈ 42.5 µM) | 11.5 µg/mL (≈ 43.3 µM) |  |  |  |  |  |  |  |
| C[N+](C)(CCCNc1cc(Cl)ccc1Sc1ccccc1)c1ccccc1 |  |  |  |  |  | 14.2 µM |  |  |  |  |  |  |
| C[N+](C)(CCCNc1cc(Cl)ccc1Sc1ccccc1)C(c1ccccc1)c1ccccc1 |  |  |  |  |  | 5.3 µM |  |  |  |  |  |  |
| C[N+](C)(CCCNc1cc(Cl)ccc1Sc1ccccc1)c1ccc(OCc2ccccc2)cc1 |  |  |  |  |  | 6.6 µM |  |  |  |  |  |  |
| C[N+](C)(CCCNc1cc(Cl)ccc1Sc1ccccc1)c1ccc(Cl)c(Cl)c1 |  |  |  |  |  | 1.69 µM | Not Active |  |  |  |  |  |
| CC(C)(C)c1ccc([N+](C)(C)CCCN2c3ccccc3Sc3ccc(Cl)cc32)cc1 | 0.13 µg/mL | 2.88 µg/mL | 3.8 µg/mL | < 1.1 µg/mL | 0.02 µg/mL | 66 µM |  | 0.57 µM |  |  |  |  |
| CCCC(=O)Nc1cc(Cl)ccc1Sc1ccccc1 | 19.1 µg/mL (≈ 62.5 µM) | > 300 µg/mL | > 30 µg/mL | 9.4 µg/mL (≈ 30.7 µM) | 14.2 µg/mL (≈ 46.4 µM) |  |  |  | 42.6 µM | 30.5 µM | 11.3 µM |  |
| O=C(Nc1cc(Cl)ccc1Sc1ccccc1)c1ccc([N+](=O)[O-])cc1 | > 30 µg/mL | 223 µg/mL (≈ 579 µM) | > 30 µg/mL | > 30 µg/mL | > 30 µg/mL |  |  |  | 12.9 µM | 44.5 µM | 42.8 µM |  |
| Nc1cc(Cl)ccc1Sc1ccccc1 | 11.3 µg/mL (≈ 47.9 µM) | 47.9 µg/mL (≈ 203 µM) | > 30 µg/mL | 6.7 µg/mL (≈ 28.4 µM) | 4.4 µg/mL (≈ 18.7 µM) |  |  |  | 860 µM |  | 150 µM |  |
| CC(C)(C)c1ccc([N+](C)(C)CCCN)cc1 | > 30 µg/mL | > 300 µg/mL | > 30 µg/mL | > 30 µg/mL | > 30 µg/mL |  |  |  |  |  | 0.15 µM | 0.6 µM |
| CC(C)(C)c1ccc([N+](C)(C)CCCNc2cc(Cl)ccc2Sc2ccccc2)cc1 | 0.6 µg/mL | 2.14 µg/mL | 3.9 µg/mL | < 1.1 µg/mL | 0.01 µg/mL | 6.5 µM |  | 2.67 µM |  |  |  |  |
| O=C(Cc1ccccc1)Nc1cc(Cl)ccc1Sc1ccccc1 | 30 µg/mL (≈ 84.8 µM) | > 300 µg/mL | > 30 µg/mL | > 30 µg/mL | 7.4 µg/mL (≈ 20.9 µM) |  |  |  | 35.9 µM | 36.8 µM | 24.6 µM |  |
| CCC(=O)Nc1cc(Cl)ccc1Sc1ccccc1 | > 30 µg/mL | 93.1 µg/mL (≈ 319 µM) | > 30 µg/mL | 18.3 µg/mL (≈ 62.7 µM) | 11.3 µg/mL (≈ 38.7 µM) |  |  |  | 29.3 µM | 31.6 µM | 20 µM |  |
| C[N+](C)(CCCN1c2ccccc2Sc2ccc(Cl)cc21)c1ccc(Cl)c(Cl)c1 | 0.47 µg/mL | 3.5 µg/mL | 4 µg/mL | < 1.1 µg/mL | 0.02 µg/mL |  |  | 0.18 µM | 3.5 µM |  | 0.44 µM |  |
| O=C(Nc1cc(Cl)ccc1Sc1ccccc1)c1ccccc1 | > 30 µg/mL | 9 µg/mL (≈ 26.5 µM) | > 30 µg/mL | 19.8 µg/mL (≈ 58.3 µM) | 8.7 µg/mL (≈ 25.6 µM) |  |  |  | 37.7 µM | 49.6 µM | 24.5 µM |  |
